Source: PubChem BioAssay
A selection: hits, their analogues and other compounds. The true share with any hit is near 5.9%.
IDH1 R132H inh: inhibitors of IDH1 R132H reductase, primary screen, biochemical, plate reader, single point | Isocitrate dehydrogenase [NADP] cytoplasmic (Homo sapiens), O75874 | hit rate 0.18% among 70,000 | inhibition, % at 10 µM | diaphorase/resazurin fluorescence, 60 min; in the data active means inhibition above about 34%; inconclusive means no clear call, values can overlap the other calls; inactive means below about 11%
Target sequence (O75874 whole entry R132H): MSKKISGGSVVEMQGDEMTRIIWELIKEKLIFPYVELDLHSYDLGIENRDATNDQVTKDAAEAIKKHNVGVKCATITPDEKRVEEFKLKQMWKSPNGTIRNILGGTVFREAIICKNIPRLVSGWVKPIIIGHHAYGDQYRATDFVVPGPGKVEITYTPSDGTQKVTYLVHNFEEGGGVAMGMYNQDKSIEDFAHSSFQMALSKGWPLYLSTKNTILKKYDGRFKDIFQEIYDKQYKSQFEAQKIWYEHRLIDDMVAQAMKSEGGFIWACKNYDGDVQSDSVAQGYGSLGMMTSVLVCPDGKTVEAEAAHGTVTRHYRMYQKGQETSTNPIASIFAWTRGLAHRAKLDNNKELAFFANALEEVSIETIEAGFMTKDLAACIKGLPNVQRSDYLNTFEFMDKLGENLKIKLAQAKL
Pf Dd2 growth: P. falciparum Dd2 growth inhibitors, primary screen, SYBR Green fluorescence, single dose replicates. activity change, % at 10 µM. 72 h; hits give low values. hit rate 2.3% among 94,000; in the data active means activity change below about -80%; inconclusive means no clear call, values can overlap the other calls
T cruzi growth-1: T. cruzi intracellular proliferation inhibitors, primary screen, cell-based, beta-gal Tulahuen parasites, NIH3T3 host, luminescence; AID 624255, 2012; hit rate 5.9% among 77,000; T. cruzi beta-gal in NIH3T3, GalScreen luminescence, 90 h; inhibition, % at 8.34 µM;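 active means mean inhibition above about 93%, with at least 55% of replicates each passing it, limit read from the data, passing the limit was not always enough; inconclusive means only one of those two conditions holds; inactive means neither condition holds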
KDM4C inh: inhibitors of GASC-1 (KDM4C) histone demethylase, primary screen, biochemical, single concentration HTS | Lysine-specific demethylase 4C (Homo sapiens), Q9H3R0 | GST-KDM4C 2-372, H3K9me3 peptide, LANCE TR-FRET | inhibition, % at 12.5 µM | hit rate 0.15% among 96,000;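 active means mean replicate inhibition above about 25%, with at least 55% of replicates also reaching it, limit read from the data, passing the limit was not always enough; inconclusive means only one of those two conditions met; inactive means neither condition met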
Target sequence (Q9H3R0 2-372 limits assumed): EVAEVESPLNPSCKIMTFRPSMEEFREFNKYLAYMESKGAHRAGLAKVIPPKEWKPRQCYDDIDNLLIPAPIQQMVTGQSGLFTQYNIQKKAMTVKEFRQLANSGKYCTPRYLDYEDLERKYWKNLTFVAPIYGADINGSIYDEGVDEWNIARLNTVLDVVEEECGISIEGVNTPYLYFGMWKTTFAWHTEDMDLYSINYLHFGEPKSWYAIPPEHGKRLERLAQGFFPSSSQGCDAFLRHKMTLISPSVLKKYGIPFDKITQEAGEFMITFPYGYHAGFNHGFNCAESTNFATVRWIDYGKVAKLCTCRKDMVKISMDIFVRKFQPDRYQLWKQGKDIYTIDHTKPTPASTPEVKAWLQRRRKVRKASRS
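Compound: one test concentration per compound; Material: GST-GASC-1 enzyme fragment 2-372; Amount: GASC-1 enzyme at 10 nM final in reaction; Also added: H3K9me3 peptide substrate, Fe(II), 2-oxoglutarate; Technique: LANCE TR-FRET; Times: 30 min demethylation and 1 h detection at room temperature.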
T cruzi growth-2: T. cruzi intracellular proliferation inhibitors, confirmation, cell-based, NIH3T3 host, beta-gal parasite, luminescence, cherry-pick; shares compounds with T cruzi growth-1; T. cruzi beta-gal in NIH3T3, GalScreen luminescence, 90 h; inhibition, % at 8.35 µM; hit rate 72% among 5,600;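 active means mean replicate inhibition above about 95% and at least 55% of replicates individually reaching it, limit read from the data; inconclusive means only one of the two criteria is met; inactive means neither criterion is met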
T cruzi growth-3: inhibitors of intracellular T. cruzi replication, confirmation, NIH3T3 host cells, beta-gal parasites, cherry-pick, set 2; shares compounds with T cruzi growth-1; T. cruzi beta-gal in NIH3T3, GalScreen luminescence, 90 h; inhibition, % at 2.09 µM; hit rate 21% among 5,600; AID 651740, 2012;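 active means mean inhibition above about 95%, with at least 55% of replicates also reaching it, limit read from the data; inconclusive means meets just one of the two conditions; inactive means meets neither condition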
3T3 cytotox: cytotoxicity in mouse NIH/3T3 fibroblasts, confirmation, cytotoxicity control for T. cruzi proliferation inhibitor project, cell-based, cherry-pick, single point; shares compounds with T cruzi growth-1; NIH/3T3 viability, CellTiter-Glo ATP luminescence, 90 h; cytotoxicity (signal decrease), % at 8.35 µM; hit rate 14% among 5,600;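 active means mean signal decrease across replicates above about 35% based on untreated-well scatter, with enough replicates individually passing, limit read from the data; inconclusive means no rule stated though some were filed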
NIH3T3 tox 2: NIH/3T3 fibroblast cytotoxicity, confirmation, cytotoxicity control, cell-based, cherry-pick, single point, set 2. shares compounds with T cruzi growth-1. NIH/3T3 viability, CellTiter-Glo ATP luminescence, 90 h. inhibition, % at 24.9 µM. hit rate 56% among 5,600. AID 651744, 2012;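 active means mean loss of cell viability signal at or above a set limit, and enough replicates individually reaching it; inconclusive means meets only the mean limit or only the replicate share; inactive means meets neither condition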
Each line names hits and unclear results; the compound was inactive in the other large screens (follow-up assays come after a bar, where shown).

Cn1cnc(S(=O)(=O)N2CC[C@@H]3[C@H]2c2cc(-c4ccccc4)ccc2N[C@@H]3CO)c1	T cruzi growth-1 inconclusive (no result: IDH1 R132H inh) | T cruzi growth-2 110.5 | T cruzi growth-3 inconclusive | 3T3 cytotox inactive | NIH3T3 tox 2 inactive
C[C@@H]1CN([C@H](C)CO)C(=O)c2cc(NC(=O)Nc3cccc4ccccc34)ccc2O[C@@H](C)CCCCO[C@H]1CN(C)Cc1ccncc1	T cruzi growth-1 99.7 (no result: IDH1 R132H inh) | T cruzi growth-2 107.2 | T cruzi growth-3 inactive | 3T3 cytotox 36.3 | NIH3T3 tox 2 46.9
CN1c2ccc(-c3cccc(F)c3)cc2[C@@H]2[C@@H](CCN2S(=O)(=O)c2cccc(F)c2)[C@@H]1CO	T cruzi growth-1 102 (no result: IDH1 R132H inh) | T cruzi growth-2 98 | T cruzi growth-3 inactive | 3T3 cytotox 59 | NIH3T3 tox 2 105
N#C[C@H]1[C@@H](c2ccc(C#Cc3ccccc3F)cc2)[C@H](CO)N1C(=O)C1CC1	none (no result: IDH1 R132H inh)
C[C@@H]1CN([C@H](C)CO)C(=O)c2cccc(NC(=O)Nc3ccc(C(F)(F)F)cc3)c2O[C@@H]1CN(C)S(=O)(=O)c1ccc(Cl)cc1	T cruzi growth-1 107.9 (no result: KDM4C inh) | T cruzi growth-2 102.8 | T cruzi growth-3 107.0 | 3T3 cytotox inactive | NIH3T3 tox 2 104.6
CC(=O)Nc1ccc(C(=O)CSc2nc(-c3ccccc3)cs2)cc1	none (no result: Pf Dd2 growth, T cruzi growth-1, KDM4C inh)
O=C(Nc1ccc(C(F)(F)F)cc1)Nc1ccc2c(c1)[C@H]1C[C@H](CC(=O)N3CCc4ccccc4C3)O[C@@H](CO)[C@H]1O2	T cruzi growth-1 140.5 | T cruzi growth-2 95.7 | T cruzi growth-3 inactive | 3T3 cytotox inactive | NIH3T3 tox 2 102.6
C[C@H](CO)N1C[C@H](C)[C@@H](CN(C)Cc2cccc(F)c2)Oc2cc(C#Cc3ccccn3)ccc2S1(=O)=O	T cruzi growth-1 117 | T cruzi growth-2 inactive | T cruzi growth-3 112 | 3T3 cytotox inactive | NIH3T3 tox 2 inactive
C[C@@H]1CCCCO[C@H](CN(C)C(=O)Nc2ccc(C(F)(F)F)cc2)[C@@H](C)CN([C@H](C)CO)C(=O)c2cc(NC(=O)Nc3ccc4c(c3)OCO4)ccc2O1	T cruzi growth-1 107.3 (no result: IDH1 R132H inh, KDM4C inh)
CC(C)CC#Cc1ccc2c(c1)O[C@@H](CN(C)C(=O)Nc1ccccc1)[C@@H](C)CN([C@@H](C)CO)S2(=O)=O	T cruzi growth-1 127 | T cruzi growth-2 111 | T cruzi growth-3 105 | 3T3 cytotox inactive | NIH3T3 tox 2 103
Cc1ccc(S(=O)(=O)N(C)C[C@@H]2OCCCC[C@H](C)Oc3ccc(NC(=O)NC4CCCCC4)cc3C(=O)N([C@@H](C)CO)C[C@H]2C)cc1	none
C[C@@H]1CCCCO[C@H](CN(C)C(=O)CCCN(C)C)[C@H](C)CN([C@H](C)CO)C(=O)c2cc(NC(=O)Nc3cccc4ccccc34)ccc2O1	Pf Dd2 growth -86 (no result: IDH1 R132H inh)
C[C@@H]1CC[C@]2(C(=O)O[C@@H]3O[C@H](CO)[C@@H](O)[C@H](O)[C@H]3O)CC[C@]3(C(=O)O)C(=CCC4[C@@]5(C)CC[C@H](OC6OC[C@@H](O)[C@H](O)[C@H]6O)C(C)(C)C5CC[C@]43C)C2[C@H]1C (stereo not given in full)	none (no result: Pf Dd2 growth, T cruzi growth-1, KDM4C inh)
COc1ccc(C#Cc2ccc3c(c2)[C@H]2[C@H](CCN2C(=O)CN2CCOCC2)[C@H](CO)N3C)cc1	T cruzi growth-1 98.6 (no result: IDH1 R132H inh) | T cruzi growth-2 110.6 | T cruzi growth-3 inactive | 3T3 cytotox inactive | NIH3T3 tox 2 26.8
C[C@@H]1CN([C@H](C)CO)S(=O)(=O)c2ccc(C#CCC3CCCC3)cc2O[C@@H]1CN(C)C(=O)c1ccccn1	T cruzi growth-1 110 | T cruzi growth-2 100 | T cruzi growth-3 inactive | 3T3 cytotox 51 | NIH3T3 tox 2 104
COc1ccc2[nH]c3c(OC)ncnc3c2c1	none (no result: Pf Dd2 growth, T cruzi growth-1, KDM4C inh)
C[C@H](CO)N1C[C@H](C)[C@@H](CN(C)Cc2ccccc2)OCCCC[C@H](C)Oc2ccc(NC(=O)Nc3cccc4ccccc34)cc2C1=O	none (no result: IDH1 R132H inh, T cruzi growth-1)
C[C@@H]1CCCCO[C@@H](CN(C)S(=O)(=O)c2ccc(Cl)cc2)[C@H](C)CN([C@@H](C)CO)C(=O)c2cc(NC(=O)NC3CCCCC3)ccc2O1	T cruzi growth-1 100.4 (no result: IDH1 R132H inh, Pf Dd2 growth) | T cruzi growth-2 110.7 | T cruzi growth-3 inactive | 3T3 cytotox inactive | NIH3T3 tox 2 inactive
O=C(C[C@H]1CC[C@H]2[C@@H](COC[C@H](O)CN2C(=O)Nc2ccc(Cl)cc2)O1)NCCc1ccncc1	none (no result: IDH1 R132H inh)
C[C@H]1CN([C@@H](C)CO)C(=O)c2cc(C#CCC3CCCC3)cnc2O[C@@H]1CN(C)Cc1ccccn1	T cruzi growth-1 104.2 | T cruzi growth-2 100.7 | T cruzi growth-3 inactive | 3T3 cytotox inactive | NIH3T3 tox 2 106.6
C[C@@H]1CN([C@H](C)CO)S(=O)(=O)c2ccc(C#CC(C)(C)O)cc2O[C@@H]1CN(C)C(=O)C1CC1	none
C[C@@H]1CN([C@H](C)CO)C(=O)c2cccc(NC(=O)Nc3ccc(C(F)(F)F)cc3)c2O[C@H]1CN(C)Cc1ccc(Cl)c(Cl)c1	T cruzi growth-1 inconclusive (no result: IDH1 R132H inh) | T cruzi growth-2 98.9 | T cruzi growth-3 108.1 | 3T3 cytotox inactive | NIH3T3 tox 2 104.8
C[C@@H]1CN([C@@H](C)CO)C(=O)c2cc(NC(=O)CCC(F)(F)F)ccc2O[C@@H](C)CCCCO[C@@H]1CN(C)S(=O)(=O)c1cccs1	none
COc1ccc(-c2csc(Cc3nc(-c4cc5ccccc5oc4=O)cs3)n2)cc1	none (no result: Pf Dd2 growth, T cruzi growth-1, KDM4C inh)
CCn1c2ccccc2c2cc(NC(=O)CN(C)S(=O)(=O)c3ccc(Cl)cc3)ccc21	none (no result: Pf Dd2 growth, T cruzi growth-1, KDM4C inh)
COc1cccc(C(=O)NC(c2ccc(Cl)cc2)c2c(O)ccc3ccccc23)c1 (stereo not given)	none (no result: Pf Dd2 growth, T cruzi growth-1, KDM4C inh)
CCCC#Cc1ccc2c(c1)O[C@@H](CN(C)C(=O)CC1CC1)[C@H](C)CN([C@H](C)CO)S2(=O)=O	T cruzi growth-1 112.5 | T cruzi growth-2 100.4 | T cruzi growth-3 inactive | 3T3 cytotox inactive | NIH3T3 tox 2 24.3
COC(=O)C[C@@H]1C(C(=O)O)=CO[C@@H](O[C@@H]2O[C@H](CO)[C@@H](O)[C@H](O)[C@H]2O)/C1=C\COC(=O)/C=C/c1ccccc1	none (no result: Pf Dd2 growth, T cruzi growth-1, KDM4C inh)
C[C@@H]1CN([C@H](C)CO)C(=O)Cc2cc(NC(=O)Nc3ccc4c(c3)OCO4)ccc2O[C@H]1CN(C)C(=O)Nc1ccc(C(F)(F)F)cc1	none
COc1ccc(Cl)cc1N(CC(=O)Nc1ccc(Br)cc1F)S(C)(=O)=O	none (no result: Pf Dd2 growth, T cruzi growth-1, KDM4C inh)
